Laboratory results published in ChEMBL document CHEMBL1123990, “The in vitro dental plaque inhibitory properties of a series of N-[1-alkyl-4(1H)-pyridinylidene]alkylamines” (1988).
In brackets after ≈: the same amount, converted by molar mass. Activity calls are given as the source filed them. The rule behind the calls is not given here.

How the values were obtained:
Streptococcus sobrinus [1] = assay: Chlorohexidine coefficient for Streptococcus sobrinus 6715-13; type: functional
Outline: (§1)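 Hydroxylapatite-grown plaques were exposed once daily for 2 min to varying concentrations of agent until the organisms were killed. The highest level tested was 0.2% w/v for 5 days. Tests were run in duplicate. PBI is the concentration (mM) × duration (min) × frequency (days) needed for plaque kill. CC is the chlorhexidine PBI divided by the test-agent PBI.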

Streptococcus sobrinus [2] = assay: Minimal bactericidal concentration against Streptococcus sobrinus 6715-13; type: functional
Outline: (§2)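 Plaques were grown on standardized ceramic hydroxylapatite plates and immersed once in agent for 30 min. They were rinsed with sterile distilled water, moved to fresh broth and incubated anaerobically at 37 °C. Kill meant no further culture acid production, no turbidity change, and no growth when 48-h post-treatment plaque samples were subcultured. Tests were run in duplicate.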

Actinomyces viscosus [3] = assay: Plaque bactericidal index against Actinomyces viscosus M-100 measured as chlorohexidine coefficient; type: functional; outline: as §1
Actinomyces viscosus [4] = assay: Chlorohexidine coefficient for Actinomyces viscosus M-100; type: functional; outline: as §1
Streptococcus sobrinus [5] = assay: Plaque bactericidal index against Streptococcus sobrinus 6715-13 measured as chlorohexidine coefficient; type: functional; outline: as §1
Actinomyces viscosus [6] = assay: Plaque bactericidal index against Actinomyces viscosus M-100 measured as chlorohexidine coefficient; not bactericidal at highest concentration tested (0.2% w/v, 2min, 5 days); type: functional, organism-based; outline: as §1
Streptococcus sobrinus [7] = assay: Minimal bactericidal concentration against d Streptococcus sobrinus 6715-13; Not active at 20 mM; type: functional, organism-based; outline: as §2
Streptococcus sobrinus [8] = assay: Plaque bactericidal index against Streptococcus sobrinus 6715-13 measured as chlorohexidine coefficient; d=Not bactericidal at highest concentration tested (0.2% w/v, 2min, 5 days); type: functional, organism-based; outline: as §1
Actinomyces viscosus [9] = assay: Plaque bactericidal index against Actinomyces viscosus M-100 measured as chlorohexidine coefficient; d=Not bactericidal at highest concentration tested (0.2% w/v, 2min, 5 days); type: functional, organism-based; outline: as §1

For `Br.CCCCC(CC)CN=c1ccn(CC(CC)CCCC)cc1` (centres undefined), the CC (Streptococcus sobrinus [1]) was 1.3, the MBC (Streptococcus sobrinus [2]) was 1250 µM and the PBI (Actinomyces viscosus [3]) was 20. It also gave a CC (Actinomyces viscosus [4]) of 1 and a PBI (Streptococcus sobrinus [5]) of 20.

In the case of `Br.CCCCCCCCCN=c1ccn(CCCCCCCC)cc1`, the CC (Streptococcus sobrinus [1]) is reported as 2.6, the MBC (Streptococcus sobrinus [2]) is reported as 1210 µM and the PBI (Actinomyces viscosus [3]) is reported as 9.7. The CC (Actinomyces viscosus [4]) was 1.9 and the PBI (Streptococcus sobrinus [5]) was 9.7.

In the case of `Br.CCCCCCCCN=c1ccn(CC(CC)CCCC)cc1` (centres undefined), the CC (Streptococcus sobrinus [1]) is reported as 2, the MBC (Streptococcus sobrinus [2]) is reported as 1250 µM and the PBI (Actinomyces viscosus [3]) is reported as 12.5. The CC (Actinomyces viscosus [4]) was 1.5 and the PBI (Streptococcus sobrinus [5]) was 12.5.

For `CCCCCCCCCn1ccc(=NCCCCCC)cc1.Cl`, the CC (Streptococcus sobrinus [1]) was 8.8, the MBC (Streptococcus sobrinus [2]) was 290 µM and the PBI (Actinomyces viscosus [3]) was 8.8. It also gave a CC (Actinomyces viscosus [4]) of 2.2 and a PBI (Streptococcus sobrinus [5]) of 2.9.

For `CN=c1ccn(C)cc1`, the PBI (Actinomyces viscosus [6]) was “Not bactericidal”, the MBC (Streptococcus sobrinus [7]) was “inactive” and the PBI (Streptococcus sobrinus [8]) was “Not bactericidal”.

`CCCCCCCCN=c1ccn(CCCCCCCCCCn2ccc(=NCCCCCCCC)cc2)cc1` [OCTENIDINE] gave a CC (Streptococcus sobrinus [1]) of 1, an MBC (Streptococcus sobrinus [2]) of 3200 µM (≈ 1760 µg/mL) and a PBI (Actinomyces viscosus [3]) of 19.2. The CC (Actinomyces viscosus [4]) was 1 and the PBI (Streptococcus sobrinus [5]) was 25.6.

With `CCCCCCN=c1ccn(CCCCCC)cc1` the MBC (Streptococcus sobrinus [2]) was 1580 µM (≈ 415 µg/mL), the PBI (Streptococcus sobrinus [8]) was “Not bactericidal” and the PBI (Actinomyces viscosus [9]) was “Not bactericidal”.

In the case of `N=C(NCCCCCCNC(=N)NC(=N)Nc1ccc(Cl)cc1)NC(=N)Nc1ccc(Cl)cc1` [CHLORHEXIDINE], the MBC (Streptococcus sobrinus [2]) is reported as 3200 µM (≈ 1620 µg/mL), the PBI (Actinomyces viscosus [3]) is reported as 19.2 and the PBI (Streptococcus sobrinus [5]) is reported as 25.6.

Work on `Br.CCCCCCCCCN=c1ccn(CCCCCCC)cc1` yielded a CC (Streptococcus sobrinus [1]) of 2.5, an MBC (Streptococcus sobrinus [2]) of 1250 µM and a PBI (Actinomyces viscosus [3]) of 10. The CC (Actinomyces viscosus [4]) was 1.9 and the PBI (Streptococcus sobrinus [5]) was 10.

For `Br.CCCCCCCCn1ccc(=NCCCCCCC)cc1`, the CC (Streptococcus sobrinus [1]) was 2.5, the MBC (Streptococcus sobrinus [2]) was 1300 µM and the PBI (Actinomyces viscosus [3]) was 10.4. For the same molecule, the CC (Actinomyces viscosus [4]) was 1.8 and the PBI (Streptococcus sobrinus [5]) was 10.4.

For `CCCCCCCCCN=c1ccn(CCCCCC)cc1.Cl`, the CC (Streptococcus sobrinus [1]) was 8.8, the MBC (Streptococcus sobrinus [2]) was 290 µM and the PBI (Actinomyces viscosus [3]) was 2.9. It also gave a CC (Actinomyces viscosus [4]) of 6.6 and a PBI (Streptococcus sobrinus [5]) of 2.9.

Molecule `Br.CCCCCCCN=c1ccn(CCCCCCC)cc1` has a CC (Streptococcus sobrinus [1]) of 3.2, an MBC (Streptococcus sobrinus [2]) of 1350 µM and a PBI (Actinomyces viscosus [3]) of 5.4. It also gave a CC (Actinomyces viscosus [4]) of 4 and a PBI (Streptococcus sobrinus [5]) of 8.

With `CCCCCCCCn1ccc(=NCCCCCC)cc1.Cl` the CC (Streptococcus sobrinus [1]) was 5.6, the MBC (Streptococcus sobrinus [2]) was 310 µM and the PBI (Actinomyces viscosus [3]) was 3. The CC (Actinomyces viscosus [4]) was 6.4 and the PBI (Streptococcus sobrinus [5]) was 4.6.

`CCCCCCCN=c1ccn(CCCCCC)cc1.Cl` gave a CC (Streptococcus sobrinus [1]) of 2, an MBC (Streptococcus sobrinus [2]) of 1600 µM and a PBI (Actinomyces viscosus [3]) of 6.4. For the same molecule, the CC (Actinomyces viscosus [4]) was 3 and the PBI (Streptococcus sobrinus [5]) was 12.8.
